Experimental data reported in paper PMC7415516 (Clinical genitourinary cancer, 2020).
Where two headings read alike, the source gives them in different places.

What was measured:
[1] = test system: patients with mCRPC previously treated with enzalutamide; test: Phase 2 open label study: PSA response, time to progression, overall survival; format: in vivo, human
In short: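 Open-label trial in men aged 18 or older with progressive mCRPC after more than three 28-day enzalutamide cycles, split into pre- and post-docetaxel cohorts. Oral dosing without routine steroids: 150 mg twice daily titrated to 450 mg twice daily, later amended to 750 mg, then 600 mg, once daily. PSA response was a ≥50% drop from baseline at 12 weeks (PCWG2). Radiographic progression by modified RECIST 1.1. Kaplan-Meier time to progression and overall survival.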

[2] = test system: patients with mCRPC previously treated with enzalutamide; test: Toxicity evaluation, adverse events graded by CTCAE version 4.0; format: in vivo, human
In short: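 Adverse events in enrolled mCRPC patients were graded per NCI CTCAE v4.0 during oral dosing: twice-daily titration to 450 mg, later 750 mg or 600 mg once daily. A related Grade 3 event held treatment until recovery to Grade 1 or baseline. Investigator-discretion reductions were allowed for low-grade events. Drug was stopped for Grade 4 events, a delay over 6 weeks, or more than 2 reductions.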

[3] = Pharmacokinetic analysis, plasma concentrations by LC-MS/MS, noncompartmental; format: in vivo, human; settings: for half-life / Cmax / Tmax / Vd/F: male, human, plasma; for Vd/F: Vz/F
[4] = test system: CYP17 lyase; settings: cited from earlier work
[5] = test system: enzalutamide-resistant cell lines (e.g. C4–2, C4–2B, MR49C, MR49F); settings: established enzalutamide-resistant cell lines; cited from earlier work
[6] = test system: CRPC cell lines MR49F, MDA-PCA-133, LNCaP; settings: MDA-PCA-133, LNCaP (AR F876L, H874Y, T877A); cited from earlier work
[7] = test system: patients with CRPC; settings: cited from earlier work; for PSA response rate: treatment naïve patients, daily cumulative doses of 600 mg or greater
[8] = test system: patients with CRPC; settings: phase 1 study, once daily dosing; cited from earlier work
[9] = test system: patients with mCRPC; settings: sequence of ENZ followed by AA, cited from earlier work
[10] = N = 17, attribution at least possible
[11] = 600 mg oral, C1D1 (n=4), first dose
[12] = 600 mg oral, C2D1 (n=4), steady-state
[13] = 750 mg oral, C1D1 (n=3), first dose
[14] = 750 mg oral, C2D2 (n=l), steady-state
[15] = po, 600 mg, 600 mg oral, C1D1 (n=4), first dose
[16] = po, 600 mg, 600 mg oral, C2D1 (n=4), steady-state
[17] = po, 750 mg, 750 mg oral, C1D1 (n=3), first dose
[18] = po, 750 mg, 750 mg oral, C2D2 (n=l), steady-state

## CC(C)[C@](O)(c1ccc2cc(OC(F)F)c(OC(F)F)cc2c1)c1c[nH]nn1 [Seviteronel]
[1]; all 17 patients, after 12 weeks of seviteronel, PCWG2 criteria
  rate of significant PSA response (≥ 50% decrease in baseline serum PSA): 6%
[1]; of 17 patients
  patients having documented PSA progression per PCWG2: 8 patients
[1]; one patient, pre-chemotherapy cohort, 750 mg once daily reduced to 450 mg once daily, after 11 weeks
  minimal decline in PSA: 15%
[2]; [10]
  Blurred Vision, All Grades (Gr 1–3): 4 (24) No. Patients (%)
  Blurred Vision, Grade 1: 3 (18) No. Patients (%)
  Blurred Vision, Grade 2: 1 (6) No. Patients (%)
  Blurred Vision, Grade 3: 0 (0) No. Patients (%)
  Concentration Impairment, All Grades (Gr 1–3): 14 (82) No. Patients (%)
  Concentration Impairment, Grade 1: 9 (53) No. Patients (%)
  Concentration Impairment, Grade 2: 4 (24) No. Patients (%)
  Concentration Impairment, Grade 3: 1 (6) No. Patients (%)
  Dizziness, All Grades (Gr 1–3): 6 (35) No. Patients (%)
  Dizziness, Grade 1: 3 (18) No. Patients (%)
  Dizziness, Grade 2: 1 (6) No. Patients (%)
  Dizziness, Grade 3: 2 (12) No. Patients (%)
  Edema (limbs), All Grades (Gr 1–3): 3 (18) No. Patients (%)
  Edema (limbs), Grade 1: 2 (12) No. Patients (%)
  Edema (limbs), Grade 2: 1 (6) No. Patients (%)
  Edema (limbs), Grade 3: 0 (0) No. Patients (%)
  Fall, All Grades (Gr 1–3): 3 (18) No. Patients (%)
  Fall, Grade 1: 1 (6) No. Patients (%)
  Fall, Grade 2: 1 (6) No. Patients (%)
  Fall, Grade 3: 1 (6) No. Patients (%)
  Fatigue, All Grades (Gr 1–3): 11 (65) No. Patients (%)
  Fatigue, Grade 1: 3 (18) No. Patients (%)
  Fatigue, Grade 2: 8 (47) No. Patients (%)
  Fatigue, Grade 3: 0 (0) No. Patients (%)
  Gait Disturbance, All Grades (Gr 1–3): 3 (18) No. Patients (%)
  Gait Disturbance, Grade 1: 3 (18) No. Patients (%)
  Gait Disturbance, Grade 2: 0 (0) No. Patients (%)
  Gait Disturbance, Grade 3: 0 (0) No. Patients (%)
  Hypotension, All Grades (Gr 1–3): 4 (24) No. Patients (%)
  Hypotension, Grade 1: 1 (6) No. Patients (%)
  Hypotension, Grade 2: 2 (12) No. Patients (%)
  Hypotension, Grade 3: 1 (6) No. Patients (%)
  Malaise, All Grades (Gr 1–3): 3 (18) No. Patients (%)
  Malaise, Grade 1: 0 (0) No. Patients (%)
  Malaise, Grade 2: 3 (18) No. Patients (%)
  Malaise, Grade 3: 0 (0) No. Patients (%)
  Nausea, All Grades (Gr 1–3): 9 (53) No. Patients (%)
  Nausea, Grade 1: 7 (41) No. Patients (%)
  Nausea, Grade 2: 0 (0) No. Patients (%)
  Nausea, Grade 3: 2 (12) No. Patients (%)
  Presyncope, All Grades (Gr 1–3): 3 (18) No. Patients (%)
  Presyncope, Grade 1: 0 (0) No. Patients (%)
  Presyncope, Grade 2: 3 (18) No. Patients (%)
  Presyncope, Grade 3: 0 (0) No. Patients (%)
  Tremor, All Grades (Gr 1–3): 10 (59) No. Patients (%)
  Tremor, Grade 1: 9 (53) No. Patients (%)
  Tremor, Grade 2: 1 (6) No. Patients (%)
  Tremor, Grade 3: 0 (0) No. Patients (%)
  Vomiting, All Grades (Gr 1–3): 3 (18) No. Patients (%)
  Vomiting, Grade 1: 3 (18) No. Patients (%)
  Vomiting, Grade 2: 0 (0) No. Patients (%)
  Vomiting, Grade 3: 0 (0) No. Patients (%)
[2]; in vivo
  Grade 4 adverse events related to study treatment: No Grade 4 adverse events related to the study treatment were reported
  number of Grade 3 adverse events: nine
[2]; of 17 patients
  Concentration impairment Grade 2 or higher: 5 patients
  patients with CNS toxicities that contributed to treatment discontinuation: nine
[2]; patients receiving 750 mg once daily
  diarrhea: not reported
[2]; twice daily 450 mg or once daily 600/750 mg, without oral steroids
  tolerability: not generally well tolerated
[3]; [11]
  AUC/D (dose-normalized): 55.1 ± 7.21 mg·h/L/mg
  Cmax/D (dose-normalized): 6.77 ± 3.20 mg/L/mg
[3]; 600 mg oral, C1D1 (n=4), first dose, Dose/AUCinf
  CL/F: 18.4 ± 2.50 L/h
[3]; [12]
  AUC/D (dose-normalized): 92.3 ± 9.94 mg·h/L/mg
  Cmax/D (dose-normalized): 7.76 ± 1.93 mg/L/mg
[3]; 600 mg oral, C2D1 (n=4), steady-state, Dose/AUCtau
  CL/F: 10.9 ± 1.32 L/h
[3]; [13]
  AUC/D (dose-normalized): 58.9 ± 2.87 mg·h/L/mg
  Cmax/D (dose-normalized): 6.82 ± 2.54 mg/L/mg
[3]; 750 mg oral, C1D1 (n=3), first dose, Dose/AUCinf
  CL/F: 17.0 ± 0.84 L/h
[3]; [14]
  AUC/D (dose-normalized): 84.6 mg·h/L/mg
  Cmax/D (dose-normalized): 7.53 mg/L/mg
[3]; 750 mg oral, C2D2 (n=l), steady-state, Dose/AUCtau
  CL/F: 11.8 L/h
[3]; 6 patients, p=0.001
  increase of dose-normalized steady-state AUCτ over first dose AUCINF: 61%
[3]; Cycle 1
  dose-normalized CMAX, mean: 6.79 µg/L/mg
[3]; first dose
  dose-normalized first dose AUCINF: 56.7 µg·h/L/mg
[3]; oral, mean first dose half-life, 48-hr sampling window, range 7.9 – 23.5 hr
  half-life: 13.9 h
[3]; [15]
  Cmax: 4070 ± 1920 ng/mL
  Tmax: 2 h
  Vd/F: 438 ± 146 L
[3]; [16]
  Cmax: 4660 ± 1160 ng/mL
  Tmax: 5 ± 2.58 h
  Vd/F: 229 ± 77.7 L
[3]; po, 600 mg, T1/2, 600 mg oral, C1D1 (n=4), first dose
  half-life: 16.4 ± 4.78 h
[3]; po, 600 mg, T1/2, 600 mg oral, C2D1 (n=4), steady-state
  half-life: 14.8 ± 5.94 h
[3]; [17]
  Cmax: 5110 ± 1900 ng/mL
  Tmax: 2 ± 1.7 h
  Vd/F: 260 ± 121 L
[3]; [18]
  Cmax: 5650 ng/mL
  Tmax: 2 h
  Vd/F: 312 L
[3]; po, 750 mg, T1/2, 750 mg oral, C1D1 (n=3), first dose
  half-life: 10.5 ± 4.35 h
[3]; po, 750 mg, T1/2, 750 mg oral, C2D2 (n=l), steady-state
  half-life: 18.3 h
[3]; once daily dosing
  time to reach 97% steady-state: 69.5 h
[3]; once daily dosing until steady-state
  expected accumulation above first-dose: 43%
[3]; p=0.44
  increase of steady-state dose-normalized CMAX over Cycle 1: 20%
[3]; single oral dose 600mg or 750mg with food
  start of apparent monophasic elimination post dose: 2 to 4 h
[3]; steady-state
  dose-normalized CMAX, mean: 8.16 µg/L/mg
  dose-normalized steady-state AUCτ: 91.3 µg·h/L/mg
[4]
  selectivity towards the CYP17 lyase over hydroxylase: approximately 10 fold
[5]
  potency compared with AA: more potent than AA
[6]
  efficacy in in vivo models: effective
[7]; 450 mg twice daily, patients who had previously received ENZ
  PSA declines of 50% or greater: 2 of 7
[7]; pre-treated patients, Phase I study once daily dosing
  response rate: 0%
[7]; once daily dosing (N=9)
  PSA response rate: 33%
[7]; twice daily dosing (N=26)
  PSA response rate: 11%
[8]
  patients experiencing fatigue: 71%
  patients with blurry vision: 33%
  patients with dizziness: 52%

## CC(=O)O[C@H]1CC[C@@]2(C)C(=CC[C@@H]3[C@@H]2CC[C@]2(C)C(c4cccnc4)=CC[C@@H]32)C1 [AA, abiraterone acetate]
[9]; ref 39
  PSA response rate: 3%
[9]; ref 40
  PSA response rate: 8%
